High-throughput results from PubChem.
Shown are actives, neighbours in structure and some others; about 11% of the full set was active somewhere.
Diaph inh CS – diaphorase inhibition or chemical oxidation counter-screen | diaphorase resazurin-to-resorufin fluorescence, NADH, 16 min; bacterial (C. kluyveri) enzyme, not human | inhibition, % at 20 µM | 190,000 compounds, 0.69% hits | AID 1217;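 active means primary screen inhibition at 20 µM above a set limit, cut at about 50% in these data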
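Test system: Clostridium kluyveri diaphorase enzyme / Quantity: diaphorase at 0.14 U/mL in enzyme working solution / Incubation: 16-min room-temperature incubation before reading / Benchmarks: NADH-free wells as positive control, DMSO-only neutral wells / Signal: resorufin fluorescence 544/590 nm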
L major viab – Leishmania major promastigote growth inhibition. inhibition, % at 10 µM. 200,000 compounds, 9% hits. Leishmania major promastigotes, resazurin fluorescence viability;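 further: promastigotes grown with compound for 44 hours at 28 °C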
Diaph act CS – counter-screen for diaphorase-based assays: diaphorase activators and chemical reducers; Diaphorase/resazurin coupled assay, resorufin fluorescence, 16 min; active compounds read high; 1 = vehicle wells, 0 = NADH-free wells; activation factor at 20 µM; 190,000 compounds, 0.005% hits; AID 1229;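 active means diaphorase activity raised at least twofold by the compound at 20 µM; inactive means activation factor below 2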
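Material: purified diaphorase enzyme from Clostridium kluyveri; Also added: 0.114 mM NADH and 0.1 mM resazurin, final amounts; Doses: single compound dose of 20 µM, 1% DMSO final; Times: 16 min enzyme reaction, ambient temperature; Detection: resorufin fluorescence, excitation 544 nm, emission 590 nm; Measure: increased resorufin signal from activators or reducing compounds.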
G6PDH CS – counter-screen for G6PDH assay hits: L. mesenteroides G6PDH inhibition; AID 1020; inhibition, % at 5 µM; 200,000 compounds, 0.12% hits; Purified L. mesenteroides G6PDH, diaphorase/resazurin coupled fluorescence, 45 min
WT yeast gro inh – growth inhibition of WT yeast, mitochondrial fusion screen; mitochondrial fusion phenotypic screen, WT strain; inhibition, % at 10 µM; 190,000 compounds, 2.1% hits; AID 1362; in the data active means inhibition above about 58%; tested in S. cerevisiae
Of the large screens only hits and unclear results are named; the others gave an inactive call. Unless noted, no stated cut-off is given here; in the data, active means inhibition above about 50%; inactive means the rest.

O=C(COC(=O)c1ccccc1NC(=O)c1ccco1)NC1CCS(=O)(=O)C1 (centres undefined)	none
CCCOc1ccc(/C=C/C(=O)O)cc1OC	none
COc1ccc(N2CCC(CNC(=S)Nc3cccc(C)c3)C2)cc1 (centres undefined)	L major viab 72.4
COc1ccc(C(=O)N2CCNC(=O)C2CC(=O)Nc2ccc(C)cc2)cc1 (centres undefined)	L major viab 100
CN1C(=S)N(c2cccnc2)C(=O)/C1=C\c1ccc(C(C)(C)C)cc1	L major viab 96
Cc1cc2nc(SCCN3CCCC3)[nH]c2cc1C	none
CC(C)CCN1CCN(Cc2cccc(-n3cccn3)c2)CC1CCO (centres undefined)	L major viab 83.2
CCc1ccc(-c2nc(CN3CCCC(C(=O)NCCc4ccc(OC)c(OC)c4)C3)c(C)o2)cc1 (centres undefined)	L major viab 83.2
Cc1ccc2nc(-c3cccnc3)c(NC3CCCCC3)n2c1	L major viab 88
COc1ccccc1NS(=O)(=O)c1cccc(C(=O)N/N=C(\C)c2ccc3c(c2)OCCO3)c1	L major viab 99
Cc1ccc(-n2c(C)cc(/C([O-])=C(/C(=S)Nc3ccc(F)c(Cl)c3)[n+]3ccccc3)c2C)cc1	L major viab 90.7
COc1ccccc1/C=N/Nc1nncc2ccccc12	none
CCN(CC)Cc1cc(O)c(CN(CC)CC)cc1O	Diaph inh CS 53.1, G6PDH CS 56.9
Cc1cccc(NC(=O)c2sc(Cl)nc2-c2ccccc2)c1	none
O=C(CSc1nnc2ccccn12)NCCc1ccc(Cl)cc1	none
Cc1nc(CS(=O)c2ccc(Cl)cc2)cc(NCc2ccc(Cl)cc2Cl)n1 (centres undefined)	WT yeast gro inh 58.7
COc1ccc(C(=O)C2CCCN(C(=O)c3ccccc3C(C)=O)C2)cc1F (centres undefined)	none
CC(=O)Nc1ccc(C(=O)OCC(=O)c2ccc(C)c([N+](=O)[O-])c2)cc1	L major viab 58
O=C(COC(=O)/C=C/c1cccc(F)c1)Nc1ccccc1-c1ccccc1	none
Cc1nnsc1C(=O)NC(C)C12CC3CC(CC(C3)C1)C2 (centres undefined)	none
COC(=O)C1=CN(Cc2cccs2)C=C(C(=O)OC)C1c1ccc(OC)cc1OC	L major viab 97.9
CCOc1cc(CNc2ccc3[nH]c(=O)[nH]c3c2)ccc1OCC(=O)NC(C)(C)C	Diaph inh CS 66 (no result: WT yeast gro inh)
CC(=O)Nc1ccc(NC(=S)NC(=O)/C=C/c2ccc(Cl)cc2)cc1	none
Clc1cnc(N/N=C/c2cccs2)c(Cl)c1	none
CC1CC(C)CN(C(=O)CSc2nc(N)cc(=O)[nH]2)C1 (centres undefined)	none
CC(=O)c1cccc(NC(=O)NNC(=O)CCC(=O)Nc2ccc(C)c(C)c2)c1	none
O=c1c2c(-c3ccccc3)csc2nc2c3ccccc3c(NCCN3CCOCC3)nn12	L major viab 100
O=C(Nc1nc2ccccc2n1CCN1CCOCC1)c1cn(-c2ccccc2)nc1-c1ccccc1	L major viab 96
O=C1c2cccc3c(N4CCCCC4)ccc(c23)C(=O)N1c1cccc(O)c1	Diaph inh CS 60
O=[N+]([O-])c1ccc(-c2ccc(/C=N/Nc3nc(NCc4ccccc4)nc(N4CCOCC4)n3)o2)cc1	none (no result: Diaph inh CS, Diaph act CS)
O=C(CCNS(=O)(=O)c1cccc2nonc12)NCc1cccs1	none
COc1cc(CNc2ccc3[nH]c(=O)[nH]c3c2)cc(Cl)c1OCC(=O)NC(C)(C)C	Diaph inh CS 73 (no result: WT yeast gro inh)
O=C(COC(=O)c1ccc(Br)cc1)NCc1ccc(F)cc1	none
O=C(/C(=C/c1ccc(Cl)cc1)c1nc2ccccc2[nH]1)c1ccccc1	L major viab 100
O=C(Nc1nccs1)c1ccc(N2C(=O)C3CCCCC3C2=O)cc1 (centres undefined)	none
C=CCOc1c(CNc2ccc3[nH]c(=O)[nH]c3c2)cccc1OC	none (no result: Diaph inh CS, Diaph act CS)
O=C(c1cc2c(=O)n3ccccc3nc2s1)N1CCc2ccccc2C1	Diaph inh CS 57
Cc1ccc(C(=O)Nc2ccc(S(=O)(=O)NCc3ccco3)cc2)cc1	WT yeast gro inh 66.2
Cc1ccc(N(CCC(=O)O)S(=O)(=O)c2ccccc2)cc1	none
O=C(NCCO)Nc1ccc2nc(-c3ccco3)c(-c3ccco3)nc2c1	Diaph inh CS 74.1
CCC(C(=O)NC(C)(C)C)N(C(=O)Cn1nnc(-c2ccccc2F)n1)c1cccc2c1CCCC2 (centres undefined)	none
c1ccc2sc(Nc3nc4cc5c(cc4s3)OCO5)nc2c1	L major viab 90
CCN(CC)S(=O)(=O)c1ccc2c(c1)nc(CCC(=O)OCC(=O)Nc1cc(Cl)cc(Cl)c1)n2C	none
CCOC(=O)c1cn2c3c(c(F)c(F)cc3c1=O)SC(N1CCOCC1)=N2	none (no result: Diaph inh CS, Diaph act CS, G6PDH CS, WT yeast gro inh)
CCCCn1c(=O)[nH]c(=O)c2c1nc(-c1cc3c(cc1Br)OCO3)n2C	none
O=C(CSCc1c(Cl)cccc1Cl)Nc1ccccc1C(=O)N1CCOCC1	L major viab 51.9
Clc1nc(-c2ccccn2)nc2scc(-c3ccccc3)c12	L major viab 66
COc1cccc(NC(=O)c2ccc(CN3CCOCC3)cc2)c1	none
COc1ccc2[nH]c3c(N4CC(C)OC(C)C4)ncnc3c2c1 (centres undefined)	none
Cc1ccc(Cl)cc1N1CCN(C(=O)CCS(=O)(=O)c2cccc3nonc23)CC1	none
CCCC(=O)Nc1nc(-c2ccc(Cl)s2)cs1	none
NC(=S)N/N=C/c1ccc(-c2cc(Cl)cc(Cl)c2)o1	L major viab 97
CCc1ccc(N=c2c([N+](=O)[O-])nn(-c3ccc4c(c3)OCCO4)n2O)cc1	none
COC(=O)c1ccc(/C=N/Nc2nc3ccccc3[nH]2)cc1	none
CN(C)CCCOC(=O)c1ccc(Cl)cc1Cl	L major viab 93.3
Cc1cc(-c2nn(-c3ccccc3F)cc2CNCCc2cnc[nH]2)c(C)s1	L major viab 98
CCC(=O)Nc1ccc(NC(=S)NC(=O)/C=C/c2ccccc2)cc1	L major viab 81
COCc1cc(C)nc(N/N=C/c2ccc(Cl)c(Cl)c2)c1C#N	L major viab 85.3
Cc1cc(=O)oc2cc(OCC(=O)c3ccc4c(c3)NC(=O)CO4)ccc12	none
c1ccc(C2CCC(N3CCNCC3)CC2)cc1 (centres undefined)	L major viab 91.4
CC(=O)Oc1cc2c(cc1Cl)C(c1cccs1)CC1(CC(C)(C)NC(=S)N1)O2 (centres undefined)	none
CCOC(=O)N1CCC(NCCNC(=O)c2ccc(Cl)cc2)CC1	L major viab 90.8
COc1cc(CNc2ccc(CNc3ncn[nH]3)cc2)cc(Cl)c1OCc1ccccc1	none
COc1ccc(-c2nsc3c(N4CCCCC4C)ncnc23)cc1 (centres undefined)	WT yeast gro inh 74.6
COc1cc(C=O)ccc1OCCOCCOc1ccc(Cl)cc1	none
CCc1ccc(C(=O)c2cnc3ccc(OC)cc3c2N2CCN(CC)CC2)cc1	L major viab 68.9
COc1ccc(CCN2CC(O)=C(c3nc(C)cs3)C2=N)cc1OC	none
Cc1ccc2cc(CN(CC3CCCO3)C(=O)C(C)C)c(=O)[nH]c2c1 (centres undefined)	none
